# High-throughput results from PubChem.
# proCasp7 act: procaspase-7 activators, primary screen, counter-screen for procaspase-3 activator project, biochemical, absorbance, HTS, human; 330,000 compounds, 0.093% hits; Caspase-7 (Homo sapiens), P55210; AID 463210, 2010; activation, % at 8.5 µM; recombinant procaspase-7, Ac-DEVD-pNA absorbance 405 nm; D23A/D198A/D206A triple mutant, cannot self-cleave; scale: DMSO 0, 5 µM enzyme 100;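 active = percent activation above the screen-wide mean plus 3 SD, cut at about 25% in these data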
# Target sequence (P55210 whole entry D23A/D198A/D206A): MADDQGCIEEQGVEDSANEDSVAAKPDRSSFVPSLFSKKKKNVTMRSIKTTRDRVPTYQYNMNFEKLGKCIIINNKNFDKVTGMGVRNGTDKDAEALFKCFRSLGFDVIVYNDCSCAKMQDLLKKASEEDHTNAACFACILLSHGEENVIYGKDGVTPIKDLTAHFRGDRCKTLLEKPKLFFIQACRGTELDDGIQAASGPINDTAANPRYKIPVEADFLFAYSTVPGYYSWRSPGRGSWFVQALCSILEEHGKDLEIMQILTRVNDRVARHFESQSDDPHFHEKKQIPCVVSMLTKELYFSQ
#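 Detection: p-Nitroaniline absorbance at 405 nm, read at 0 and 120 min; system: Uncleavable procaspase-7 mutant enzyme; evaluation: % activation from two-timepoint absorbance difference, scaled to controls; times: 1 h enzyme–compound preincubation and 2 h substrate reaction, both 25 °C; buffer or medium: Zinc-free HEPES pH 7.4 with 300 mM NaCl, 0.01% Triton X-100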
# procasp3 activ: activators of human procaspase-3 D3A mutant, primary screen, biochemical, absorbance, PC-3 D3A mutant, single concentration; Caspase-3 (Homo sapiens), P42574; 330,000 compounds, 0.11% hits; recombinant procaspase-3 D3A, Ac-DEVD-pNA absorbance 405 nm; activation, % at 8.5 µM;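 active = activation above the mean of all tested compounds plus 3 SD, cut at about 21% in these data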
# Target sequence (P42574 whole entry D9A/D28A/D175A): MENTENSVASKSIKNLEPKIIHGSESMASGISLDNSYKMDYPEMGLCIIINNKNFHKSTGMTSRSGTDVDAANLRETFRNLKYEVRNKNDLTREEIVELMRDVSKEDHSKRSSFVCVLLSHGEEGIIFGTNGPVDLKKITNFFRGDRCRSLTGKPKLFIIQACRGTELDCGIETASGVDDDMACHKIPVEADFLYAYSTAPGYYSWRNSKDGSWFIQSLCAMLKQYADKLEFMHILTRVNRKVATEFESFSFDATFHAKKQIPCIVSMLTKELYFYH
#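 System: Procaspase-3 D3A mutant. Medium: Zinc-free 300 mM NaCl, 50 mM HEPES, 0.01% Triton X-100. Schedule: 1 h preincubation plus 2 h reaction at 25 °C. Measured by: 405 nm absorbance of p-nitroaniline, reads at 0 and 120 min. Read-out: percent activation relative to control range.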
# GAA850 FXN act: FXN promoter activators, primary screen, cell-based, luciferase luminescence, HEK293 lucGAA850; HEK293 lucGAA850 FXN promoter luciferase reporter, 24 h; percent of 10 µM SAHA response; 360,000 compounds, 0.56% hits; AID 540364, 2011; activation, % at 6 µM;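 active = activation above the average of all compounds screened plus 3 SD, cutoff fixed separately per campaign, cut at about 7.5% in these data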
# GAA30 FXN cntr: GAA30 FXN promoter activators, confirmation, counter-screen for GAA850 frataxin promoter activator project, cell-based, luminescence, HEK293, lucGAA30, triplicate; shares compounds with GAA850 FXN act; 1,900 compounds, 66% hits; HEK293 lucGAA30 FXN promoter luciferase, 24 h; DMSO = 0%, 5 µM ipriflavone = 100%; activation, % at 6 µM;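 active = mean activation above the mean of solvent-only control wells plus 3 SD, cut at about 22% in these data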;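 also: counterscreen of GAA850 promoter hits where activity marks nonselective or luminescence artifacts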
# FXN GAA850 conf: FXN GAA850 promoter activators in reporter cells, confirmation, cell-based, luminescence, HEK293 lucGAA850, triplicate; shares compounds with GAA850 FXN act; HEK293 lucGAA850 FXN promoter luciferase reporter, 24 h; 100% = activation by SAHA; activation, % at 6 µM; 1,900 compounds, 86% hits;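 active = mean activation above a set limit taken from the primary screen, cut at about 8% in these data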
# A number is an active result; - = inactive; . = no result shown. In the library only some 0.7% were active in any assay of this set; here they are far more common.
SMILES,proCasp7 act,procasp3 activ,GAA850 FXN act,GAA30 FXN cntr,FXN GAA850 conf
Cc1nn(C2CC(O)C(O)C(CO)O2)c(=O)[nH]c1=O (stereo unspecified),.,.,-,.,.
CC1(C(=O)NS(=O)(=O)c2cccs2)CCN1C(=O)C1(c2ccc(Cl)cc2)CCC1 (stereo unspecified),.,.,-,.,.
CCCC(=O)Nc1ccc(-c2nc3cc(C)c(C)cc3o2)cc1,-,-,9.8,108,48
O=C(C=Cc1cccc(O)c1)c1ccccc1O,.,.,-,.,.
CC(C)(C)c1ccc(OCCn2ccccc2=O)cc1,-,-,8.5,100,41
COC(=O)[C@H](CO)N1C(=O)[C@@H]2[C@H](C1=O)C1C=C[C@H]2C1,.,.,-,.,.
O=C1CN(c2nc(-c3cccs3)nc3sc4c(c23)CCCC4)CCN1,-,-,9.3,49.3,23.0
N#Cc1c(N)nc(SCc2ccccn2)c(C#N)c1-c1cccs1,-,-,20,26,19
Cc1ccc(C(=O)CC2(O)C(=O)N(CCc3ccccc3)c3ccc(Br)cc32)o1 (stereo unspecified),-,-,-,.,.
CC(Cc1ccco1)NC(=O)c1ccc(C(F)(F)F)cc1 (stereo unspecified),-,-,-,.,.
CC(=O)Nc1cccc(OCC(=O)Nc2ccccc2)c1,-,-,-,.,.
COc1ccc(CNC(=O)C2(C)Cc3ccccc3C(=O)O2)cc1 (stereo unspecified),-,-,-,.,.
Cn1c2ccccc2c(=O)c2ccc(NCc3ccc4c(c3)OCO4)cc21,.,.,11,71,27
CC(=O)N(C1CC(C)C(C#N)(C#N)C1(C#N)C#N)N(C)C (stereo unspecified),-,-,9.9,-,-
CN1CCCC1CCNc1ccc2c(=O)c3ccccc3oc2c1 (stereo unspecified),-,-,-,.,.
O=[N+]([O-])c1cc(/C=N\O)ccc1Oc1ccc(F)cc1,-,-,9.4,51,25
O=c1oc2ccccc2cc1-c1nc(-c2ccccc2)no1,-,-,-,.,.
CCN(CC)S(=O)(=O)c1ccc(Cl)c(C(=O)OCC(=O)c2c(N)n(C)c(=O)n(C)c2=O)c1,-,-,-,.,.
CC1CN(c2ccc(Oc3ccccc3)cc2)c2nc3c(c(=O)n(CC(N)=O)c(=O)n3C)n2C1 (stereo unspecified),-,-,18,-,-
COc1ccc2oc(=O)c(/C(C)=N/Nc3nc(-c4cc(C)ccc4C)cs3)cc2c1,-,-,-,.,.
CCCSc1nc2cc(S(=O)(=O)N3CCOCC3)ccc2n1CC,-,-,-,.,.
Cc1ccc(C)c(Nc2ncnc3nc[nH]c23)c1,-,-,-,.,.
COc1ccc(CN(C)C(=O)/C=C/c2ccc(S(=O)(=O)N3CCCCCC3)cc2)cc1,-,-,-,.,.
COc1ccc(CCNC(=O)C(=O)NCC2OCCN2S(=O)(=O)c2ccc(Cl)cc2)cc1OC (stereo unspecified),-,-,-,.,.
Cc1ccc2nc(-c3ccc(NC(=O)COC(=O)c4ccc(Br)o4)cc3)sc2c1,-,-,-,.,.
SMILES,proCasp7 act,procasp3 activ,GAA850 FXN act,GAA30 FXN cntr,FXN GAA850 conf
CCOC(=O)c1cnc(-c2ccccc2)nc1N,-,-,-,.,.
CCn1c(O)c(/C=C2\C=Nc3ccccc32)sc1=Nc1ccccc1,-,-,13,60,27
O=c1oc2ccccc2cc1-c1nc2ccccc2o1,-,-,8.4,122,37
CSC(=NC#N)N1CCN(c2ccc(Cl)cc2)CC1,-,-,-,.,.
COc1cc2ncnc(NCc3ccc(Cl)cc3)c2cc1OC,-,-,-,.,.
CCOC(=O)C1(Cc2ccc(Cl)cc2)CCN(C(C)Cc2ccc(O)c(OC)c2)CC1 (stereo unspecified),-,-,-,.,.
Cc1ccc(C)c(C(=O)COC(=O)CCN2C(=O)C3C4CCC(C4)C3C2=O)c1 (stereo unspecified),.,.,-,.,.
CC(C)(C)N1C(=O)[C@H]2[C@@H](c3ccc(Br)cc3)N3C(=O)N(c4cccc(Br)c4)C(=O)[C@@]3(Cc3ccccc3)[C@H]2C1=O,-,-,15,-,11
CC12CCC(=O)N1C(C(=O)Nc1nc3ccccc3s1)CS2 (stereo unspecified),-,-,-,.,.
Cc1c(NC(=O)C(C)OC(=O)CCOc2ccccc2)c(=O)n(-c2ccccc2)n1C (stereo unspecified),-,-,-,.,.
CC[C@@]12C(=O)N(c3cccc(F)c3)C(=O)N1[C@H](c1ccc(OC)cc1)[C@@H]1C(=O)N(C(C)(C)C)C(=O)[C@@H]12,-,-,11,43,18
Clc1ccc(-c2nc3cnccn3c2Nc2ccc3c(c2)OCO3)cc1,-,-,-,.,.
CCOC(=O)C1=C(C)NC(C)=C(C(=O)OCC)C1/C=C/c1ccccc1,-,-,-,.,.
O=C1[C@H]2[C@@H](c3ccc(Cl)cc3)N3C(=O)N(c4cccc(Cl)c4)C(=O)[C@@]3(Cc3ccc(Cl)cc3)[C@H]2C(=O)N1C1CCCCC1,-,-,9.6,23,10
Cn1c(=O)c2c(nc(NCCc3ccccc3)n2Cc2ccc(F)cc2)n(C)c1=O,-,-,-,.,.
Nc1cccn2c(-c3ccc(Cl)c(Cl)c3)cnc12,-,-,12,111,43
COc1ccc(C(C)(C)C)cc1NC(=O)CCCN1C(=O)CN(C)C1=O,.,.,-,.,.
O=[N+]([O-])c1ccc(C=Nc2ccc(Cl)c([N+](=O)[O-])c2)s1,.,.,-,.,.
N#C/C(=C/c1ccc(N2CCCCCC2)o1)c1ccc(Cl)cc1,-,-,-,.,.
CC(C)c1ccc(NC(=O)c2sccc2-n2cccc2)cc1,-,-,-,.,.
COc1cc(NC(=O)Cn2ncc(Cl)c(Cl)c2=O)c(C)cc1[N+](=O)[O-],.,.,12,-,-
CC(C)N1C(=O)CCC1C(=O)NCc1ccc(F)cc1Cl (stereo unspecified),-,-,-,.,.
N#C/C(=N\Nc1ccc(Cl)cc1)C(=N)N1CCCCCC1,-,-,11.9,129.6,49.1
COc1cc(Nc2nc3ccccc3n3nnnc23)cc(OC)c1OC,-,-,17,33,9.5
Cc1ccc(-n2ncc3c(N4CCCC(C)C4)ncnc32)c(C)c1 (stereo unspecified),-,-,-,.,.
O=C1c2ccccc2C(=O)N1CCCc1c[nH]c2ccccc12,-,-,-,.,.
COc1cccc(-c2cnc3c(NC=O)cc(-c4ccc(N5CCN(C)CC5)cc4)cn23)c1,.,.,8.8,83,40
Cc1cccc(NC(=O)CN(C)S(=O)(=O)c2ccc3c(c2)n(C)c(=O)c(=O)n3C)c1C,-,-,-,.,.
CC1CCCCC1NC(=O)CCC(=O)N1CCOc2ccc(Cl)cc21 (stereo unspecified),-,-,-,.,.
